31 compounds from ChEMBL document CHEMBL1129338, “Inhibitors of acyl-CoA:cholesterol O-acyltransferase. synthesis and pharmacological activity of (+/-)-2-dodecyl-alpha-phenyl-N-(2,4,6-trimethoxyphenyl)-2H-tetrazole-5- acetamide and structurally related tetrazole amide derivatives” (J Med Chem, 1996) can be followed below.

The structures appear in SMILES notation. Where only a bound is given, the exact number is not on record here.

Test [1] concerns Rattus norvegicus. Briefly: Percent change in total cholesterol (TC) in cholic acid (0.5%)-, cholesterol (1.5%) -, and peanut oil (5.5%)- fed rats at a dose 30 mg/kg. The class given is functional.
For test [2], the target named is T1, Sterol O-acyltransferase 1 (Mus musculus) (UniProt Q61263).
T1 sequence (whole entry): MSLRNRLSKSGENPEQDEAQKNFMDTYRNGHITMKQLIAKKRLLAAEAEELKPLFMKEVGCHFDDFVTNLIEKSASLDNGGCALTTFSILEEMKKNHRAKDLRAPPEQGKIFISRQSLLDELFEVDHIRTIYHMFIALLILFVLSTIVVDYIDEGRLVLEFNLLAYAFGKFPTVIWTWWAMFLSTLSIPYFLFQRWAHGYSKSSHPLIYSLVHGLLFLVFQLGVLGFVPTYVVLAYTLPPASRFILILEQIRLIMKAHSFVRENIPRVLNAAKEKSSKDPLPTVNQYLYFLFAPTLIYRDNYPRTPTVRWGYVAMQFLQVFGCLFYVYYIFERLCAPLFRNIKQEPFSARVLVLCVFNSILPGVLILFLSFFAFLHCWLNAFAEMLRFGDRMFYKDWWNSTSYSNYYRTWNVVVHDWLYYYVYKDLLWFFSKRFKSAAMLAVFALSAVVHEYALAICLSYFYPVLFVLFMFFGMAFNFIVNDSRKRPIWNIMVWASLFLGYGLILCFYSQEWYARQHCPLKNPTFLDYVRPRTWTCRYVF
The test can be described thus: In vitro inhibitory activity against acyl coenzyme A:cholesterol acyltransferase 1 in cell culture assay using murine IC-21 macrophages at 0.1 uM. The method in brief:
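IC-21 mouse macrophages were preincubated 16 h in serum-free DMEM with 20 µM albumin and phosphatidylserine/cholesterol vesicles. The vesicles were sonicated in 150 mM NaCl, 5 mM MOPS, 1 mM EDTA, pH 7.4, and filter-sterilized. Medium was then replaced with serum-free DMEM containing the compound in DMSO at 0.1 µM. Percent inhibition was read, with cell protein measured by the Lowry method.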

Test [3] concerns Rattus norvegicus. Briefly: Percent change in non High Density Lipoproteins (HDL) in Chronic Cholesterol -Fed rat model at a dose 30 mg/kg.
Test [4] deals with Rattus norvegicus. The test can be described thus: In vitro percent decrease in cholesterol activity at 30 mg/kg in acute rat screen. Format: functional. Particulars: in the assay text read “In vivo” for “In vitro”. Put shortly: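 Rats received a single gavage dose of 30 mg/kg, suspended in carboxymethylcellulose/Tween-20 in water, followed by one high-fat, high-cholesterol meal. The read-out was inhibition of the overnight rise in plasma total cholesterol, as percent change.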

In test [5] the test system is Rattus norvegicus. Briefly: Percent change in High Density Lipoproteins (HDL) in Chronic Cholesterol -Fed rat model at a dose 30 mg/kg. The class given is functional. The method in brief: (§1)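 Rats ate a high-fat, high-cholesterol diet for 14 days. During the second week they received the test compound daily by gavage at 30 mg/kg, in a carboxymethylcellulose/Tween-20 aqueous vehicle. Plasma lipids (total cholesterol, HDL-C, non-HDL-C) were read as percent change.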

Test [6] concerns Rattus norvegicus. The test can be described thus: % change in total cholesterol in Chronic Cholesterol-Fed rat model at dose 30 mg/kg. Format: functional. Put shortly: as §1
Test [7] deals with T2, Sterol O-acyltransferase 1 (Rattus norvegicus, UniProt O70536).
T2 sequence (O70536 whole entry): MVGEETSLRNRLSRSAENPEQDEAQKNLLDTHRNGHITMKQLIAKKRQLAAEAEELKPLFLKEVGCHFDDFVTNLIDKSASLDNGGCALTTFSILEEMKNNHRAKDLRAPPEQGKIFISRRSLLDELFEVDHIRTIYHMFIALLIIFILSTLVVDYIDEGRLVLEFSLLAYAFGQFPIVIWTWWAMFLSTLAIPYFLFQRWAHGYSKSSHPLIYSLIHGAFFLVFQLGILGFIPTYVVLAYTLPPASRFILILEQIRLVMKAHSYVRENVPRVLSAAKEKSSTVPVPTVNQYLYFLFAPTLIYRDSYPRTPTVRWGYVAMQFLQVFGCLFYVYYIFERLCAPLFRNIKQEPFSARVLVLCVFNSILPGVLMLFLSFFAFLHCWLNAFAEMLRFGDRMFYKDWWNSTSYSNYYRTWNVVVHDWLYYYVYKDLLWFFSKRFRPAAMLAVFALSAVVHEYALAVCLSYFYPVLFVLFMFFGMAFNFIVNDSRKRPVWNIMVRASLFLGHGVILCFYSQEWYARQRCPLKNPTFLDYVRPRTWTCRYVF
The test can be described thus: In vitro inhibitory activity against acyl coenzyme A:cholesterol acyltransferase 1 of liver microsomes isolated from cholesterol-fed rats. Put shortly: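 ACAT inhibition was measured in hepatic microsomes isolated from cholesterol-fed rats. Each determination was run in triplicate, and IC50 was reported.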
(Liver microsomes are vesicles of endoplasmic reticulum, rich in cytochrome P450 enzymes.)

By inhibition is commonly meant the change of the read-out against control, counted positive when it falls. Lower therefore signals a weak effect. A word on the IC50: it is the midpoint of a concentration-inhibition curve. Turning to `CCCCCCCCCCCCc1nnn(CC(=O)Nc2c(C(C)C)cccc2C(C)C)n1`, the Change in test [1] was less than 68%; in test [3], less than 81%; in test [5], 165%; in test [6], less than 72%. Further, the inhibition in test [2] came to 95%. The compound also registered a Decrease in test [4] of 68%. This compound also returned an IC50 in test [7] of 6 nM.
Regarding `CCCCCCCCCCCCn1nnc(C(C(=O)Nc2c(OC)cc(OC)cc2OC)c2ccc(OC)cc2)n1` (stereo not drawn), the Change in test [1] is given as less than 57%. The inhibition in test [2] was 61%. For the same compound, in test [7], it took 200 nM to reach half-maximal inhibition (IC50).
Turning to `CCCCCCCCCCCCn1nnc(CCC(=O)Nc2c(C(C)C)cccc2C(C)C)n1`, the Change in test [1] is given as less than 47%. In test [2], the inhibition amounted to 17%. For the same compound, the half-inhibitory concentration (IC50) in test [7] is 30 nM.
As to `CCCCCCCCCCCCn1nnc(CC(=O)Nc2c(OC)cc(OC)cc2OC)n1`, in test [1], the Change is less than 60%. For the same compound, the inhibition in test [2] turned out to be 66%. For the same compound, in test [7], it took 24 nM to reach half-maximal inhibition (IC50).
Take `CCCCCCCCCCCCn1nnc(CCC(=O)Nc2c(OC)cc(OC)cc2OC)n1`: in test [2], the inhibition was determined as 9%. In addition, the IC50 in test [7] was 480 nM.
In the case of `CCCCCCCCCCCCn1nnc(C(C(=O)NC2CC2)c2ccccc2)n1` (stereo not drawn), in test [1], the Change is listed as less than 62%. Moreover, the inhibition in test [2] stood at 10%. This compound also yielded a half-inhibitory concentration (IC50) in test [7] of 244 nM.
As for `CCCCCCCCCCCCn1nnc(C(C(=O)Nc2c(OC)ncnc2OC)c2ccccc2)n1` (stereo not drawn), the Change in test [1] was less than 56%. Further, the inhibition in test [2] worked out at 39%. The Decrease in test [4] was found to be 66%. In test [7], this compound registered a 50% inhibitory concentration (IC50) of 13 nM.
With `CCCCCCCCCCCCn1nnc(C2(C(=O)Nc3c(OC)cc(OC)cc3OC)CCCC2)n1`, the Change in test [1] is given as less than 56%. The compound also displayed an inhibition in test [2] of 16%. This compound displayed a concentration for half-maximal inhibition (IC50) in test [7] of 63 nM.
On the same counts, the results for `CCCCCCCCCCCCn1nnc(C(C(=O)Nc2ccc(F)cc2F)c2ccccc2)n1` (stereo not drawn) are less than 70%, 1% and 31 nM.
On the same counts, the results for `CCCCCCCCCCCCn1nnc(C(C(=O)Nc2c(OC)cc(OC)cc2OC)C2CCCCC2)n1` (stereo not drawn) are less than 61%, 8% and 28 nM.
On to `CCCCCCCCCCCCn1nnc(CC(=O)Nc2c(C(C)C)cccc2C(C)C)n1`, for which the Change is less than 64% in test [1], less than 63% in test [3], 82% in test [5] and less than 42% in test [6]. Also, the inhibition in test [2] worked out at 91%. Besides, in test [7], it took 5 nM to reach half-maximal inhibition (IC50).
`CCCCCCCCn1nnc(C(C(=O)Nc2c(OC)cc(OC)cc2OC)c2ccccc2)n1` (stereo not drawn): in test [1], the Change is less than 39%. The compound also came in with an inhibition in test [2] of 13%. The compound further came in with a half-inhibitory concentration (IC50) in test [7] of 270 nM.
On the same counts, the results for `CCCCCCCCCCCCn1nnc(C(C(=O)Nc2ccccn2)c2ccccc2)n1` (stereo not drawn) are 22%, 8% and 480 nM.
For `CCCCCCCCCCCCn1nnc(C(C(=O)Nc2c(OC)cc(OC)cc2OC)c2ccc(F)cc2)n1` (stereo not drawn), the Change is recorded as less than 68% in test [1], less than 53% in test [3] and 12% in test [5]. This compound also displayed an inhibition in test [2] of 46%. For the same compound, the IC50 in test [7] stood at 36 nM.
In the case of `CCCCCCCCCCCCn1nnc(C(C(=O)Nc2c(C(C)C)cccc2C(C)C)c2nnn[nH]2)n1` (stereo not drawn), in test [1], the Change is given as less than 37%. Besides, the inhibition in test [2] amounted to 8%. The compound further came in with an IC50 in test [7] greater than 5000 nM.
For `CCCCCCCCCCCCn1nnc(C(C#N)C(=O)Nc2c(OC)cc(OC)cc2OC)n1` (stereo not drawn), the Change in test [1] is reported as less than 27%. Also, the inhibition in test [2] amounted to 7%. The IC50 in test [7] turned out to be 13600 nM.
In the case of `CCCCCCCCCCCCn1nnc(C(C(=O)Nc2c(OC)cc(OC)cc2OC)c2ccc(-c3ccccc3)cc2)n1` (stereo not drawn), the Change in test [1] is listed as less than 43%. In addition, the inhibition in test [2] is 10%. The IC50 in test [7] turned out to be 221 nM.
For `CCCCCCCCCCCCn1nnc(C(F)C(=O)Nc2c(OC)cc(OC)cc2OC)n1` (stereo not drawn), in test [7], inhibition was half-maximal at 1760 nM (IC50).
For the compound `CCCCCCCCCCCCn1nnc(C(C(=O)Nc2ncccc2C)c2ccccc2)n1` (stereo not drawn), in test [1], the Change is listed as less than 52%. In test [2], this compound registered an inhibition of 4%. The compound also had a 50% inhibitory concentration (IC50) in test [7] of 85 nM.
For the compound `CCCCCCCCCCCCc1nnn(CC(=O)Nc2c(OC)cc(OC)cc2OC)n1`, the Change in test [1] is less than 69%; in test [3], less than 46%; in test [5] it was 3%; in test [6], less than 44%. For the same compound, the inhibition in test [2] came out at 61%. In test [4], this compound registered a Decrease of 69%. In addition, in test [7], the IC50 was determined as 56 nM.
Turning to `CCCCCCCCCCCCn1nnc(C(C(=O)NC(C)(C)C)c2ccccc2)n1` (stereo not drawn), the Change in test [1] is reported as 1%. This compound had an inhibition in test [2] of 1%. This compound also yielded an IC50 in test [7] of 3350 nM.
Consider `CCCCCCCCCCCCn1nnc(C(C(=O)Nc2c(OC)cc(OC)cc2OC)c2ccccn2)n1` (stereo not drawn), for which, in test [1], the Change is less than 60%. Besides, the inhibition in test [2] amounted to 23%. The 50% inhibitory concentration (IC50) in test [7] was 59 nM.
On the same counts, the results for `CCCCCCCCCCCCn1nnc(C(C(=O)Nc2ccc3c(C)cc(C)nc3n2)c2ccccc2)n1` (stereo not drawn) are 8%, 49% and 1540 nM.
`CCCCCCCCCCCCn1nnc(C(C(=O)Nc2c(OC)cc(OC)cc2OC)c2ccc(N(C)C)cc2)n1` (stereo not drawn): the Change in test [1] is less than 62%. This compound also came in with an inhibition in test [2] of 0%. Also, half-maximal inhibition in test [7] (IC50) was put at 659 nM.
On the same counts, the results for `CCCCCCCCCCCCn1nnc(C(C(=O)Nc2ccccc2)c2ccccc2)n1` (stereo not drawn) are 38%, 46% and 480 nM.
For the compound `CCCCCCCCCCCCn1nnc(C(C(=O)Nc2c(C(C)C)cccc2C(C)C)c2ccccn2)n1` (stereo not drawn), the Change in test [1] is given as less than 64%. This compound showed an inhibition in test [2] of 24%. In test [7], this compound displayed a concentration for half-maximal inhibition (IC50) of 26 nM.
As for `CCCCCCCCCCCCCCCCn1nnc(C(C(=O)Nc2c(OC)cc(OC)cc2OC)c2ccccc2)n1` (stereo not drawn), the Change is listed as less than 47% in test [1], -9% in test [3] and 16% in test [5]. In addition, the inhibition in test [2] is 55%. This compound also returned a 50% inhibitory concentration (IC50) in test [7] of 53 nM.
Turning to `CCCCCCCCCCCCn1nnc(C(C)(C)C(=O)Nc2c(OC)cc(OC)cc2OC)n1`, the Change in test [1] is less than 69%. Besides, the inhibition in test [2] amounted to 34%. The same compound came in with a concentration for half-maximal inhibition (IC50) in test [7] of 33 nM.
For `CCCCCCCCCCCCn1nnc(C(C#N)C(=O)Nc2c(C(C)C)cccc2C(C)C)n1` (stereo not drawn) the same measures were less than 75%, 7% and greater than 5000 nM.
With `CCCCCCCCCCCCn1nnc(C(C(=O)Nc2c(C)nn(C)c2C)c2ccccc2)n1` (stereo not drawn), the Change was less than 62% in test [1] and 28% in test [5]. Also, the inhibition in test [2] was found to be 66%. The compound further showed a Decrease in test [4] of 66%. For the same compound, the concentration for half-maximal inhibition (IC50) in test [7] stood at 13 nM.
Consider `CCCCCCCCCCCCn1nnc(C(=O)Nc2c(C(C)C)cccc2C(C)C)n1`, for which the Change in test [1] turned out to be 23%. The same compound registered an inhibition in test [2] of 33%. The compound also displayed an IC50 in test [7] of 1060 nM.
